The full list was thinned out, with hits kept by preference.
GASC1 inh: inhibitors of GASC-1 (KDM4C) histone demethylase, primary screen, biochemical, single concentration HTS; GST-KDM4C 2-372, H3K9me3 peptide, LANCE TR-FRET; inhibition, % at 12.5 µM; 0.15% of 96,000 active; Lysine-specific demethylase 4C (Homo sapiens), Q9H3R0;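 active = mean replicate inhibition above about 25%, with at least 55% of replicates also reaching it, limit read from the data, passing the limit was not always enough; inconclusive = only one of those two conditions met; inactive = neither condition met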
Target sequence (Q9H3R0 2-372 limits assumed): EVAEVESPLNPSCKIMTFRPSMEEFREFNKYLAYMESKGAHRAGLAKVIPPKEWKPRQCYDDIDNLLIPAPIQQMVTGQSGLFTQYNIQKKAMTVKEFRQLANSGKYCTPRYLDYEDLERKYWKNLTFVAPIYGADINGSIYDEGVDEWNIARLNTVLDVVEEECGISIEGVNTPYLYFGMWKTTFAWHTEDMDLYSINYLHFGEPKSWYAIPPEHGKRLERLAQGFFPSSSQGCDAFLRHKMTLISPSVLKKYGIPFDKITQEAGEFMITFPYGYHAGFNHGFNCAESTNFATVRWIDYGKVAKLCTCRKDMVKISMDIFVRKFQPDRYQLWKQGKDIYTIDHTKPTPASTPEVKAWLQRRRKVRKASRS
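material = GST-tagged GASC-1 (JMJD2C) catalytic fragment, aa 2-372 | amount = enzyme final amount 10 nM | medium = HEPES buffer, pH 7.5, plus ascorbate | also added = H3K9me3 peptide substrate, Fe(II), 2-oxoglutarate | dosing = single dose | times = 30 min demethylation and 1 h detection at room temperature | detection = LANCE TR-FRET | read-out basis = Fall in 671/618 emission ratio as inhibition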
IDH1 mut inh: inhibitors of IDH1 R132H reductase, primary screen, biochemical, plate reader, single point | 0.18% of 70,000 active | diaphorase/resazurin fluorescence, 60 min | inhibition, % at 10 µM | Isocitrate dehydrogenase [NADP] cytoplasmic (Homo sapiens), O75874; in the data active = inhibition above about 34%; inconclusive = no clear call, values can overlap the other calls; inactive = below about 11%;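 also: 0% = DMSO and 100% = no enzyme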
Target sequence (O75874 whole entry R132H): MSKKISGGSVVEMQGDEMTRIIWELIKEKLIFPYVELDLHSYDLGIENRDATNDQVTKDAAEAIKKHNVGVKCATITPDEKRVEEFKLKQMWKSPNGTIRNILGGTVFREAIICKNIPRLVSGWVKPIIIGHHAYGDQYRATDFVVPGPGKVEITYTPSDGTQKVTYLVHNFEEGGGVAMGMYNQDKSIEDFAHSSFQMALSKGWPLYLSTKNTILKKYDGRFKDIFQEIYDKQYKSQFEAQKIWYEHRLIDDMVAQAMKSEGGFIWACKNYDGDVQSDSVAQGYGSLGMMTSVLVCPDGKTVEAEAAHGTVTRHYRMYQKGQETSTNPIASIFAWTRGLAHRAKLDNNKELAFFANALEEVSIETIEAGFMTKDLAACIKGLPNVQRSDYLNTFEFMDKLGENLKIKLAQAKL
T cruzi growth-1: T. cruzi intracellular proliferation inhibitors, primary screen, cell-based, beta-gal Tulahuen parasites, NIH3T3 host, luminescence; 5.9% of 77,000 active; inhibition, % at 8.34 µM; T. cruzi beta-gal in NIH3T3, GalScreen luminescence, 90 h; AID 624255, 2012;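 active = mean inhibition above about 93%, with at least 55% of replicates each passing it, limit read from the data, passing the limit was not always enough; inconclusive = only one of those two conditions holds; inactive = neither condition holds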
T cruzi growth-2: T. cruzi intracellular proliferation inhibitors, confirmation, cell-based, NIH3T3 host, beta-gal parasite, luminescence, cherry-pick | T. cruzi beta-gal in NIH3T3, GalScreen luminescence, 90 h | shares compounds with T cruzi growth-1 | 72% of 5,600 active | inhibition, % at 8.35 µM;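 active = mean replicate inhibition above about 95% and at least 55% of replicates individually reaching it, limit read from the data; inconclusive = only one of the two criteria is met; inactive = neither criterion is met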
T cruzi growth-3: inhibitors of intracellular T. cruzi replication, confirmation, NIH3T3 host cells, beta-gal parasites, cherry-pick, set 2 | shares compounds with T cruzi growth-1 | T. cruzi beta-gal in NIH3T3, GalScreen luminescence, 90 h | inhibition, % at 2.09 µM | 21% of 5,600 active | AID 651740, 2012;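 active = mean inhibition above about 95%, with at least 55% of replicates also reaching it, limit read from the data; inconclusive = meets just one of the two conditions; inactive = meets neither condition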;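 also: plate controls were neutral control median for no effect and positive control median for full effect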
NIH3T3 tox: cytotoxicity in mouse NIH/3T3 fibroblasts, confirmation, cytotoxicity control for T. cruzi proliferation inhibitor project, cell-based, cherry-pick, single point. shares compounds with T cruzi growth-1. NIH/3T3 viability, CellTiter-Glo ATP luminescence, 90 h. cytotoxicity (signal decrease), % at 8.35 µM. 14% of 5,600 active. AID 651742, 2012;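 active = mean signal decrease across replicates above about 35% based on untreated-well scatter, with enough replicates individually passing, limit read from the data; inconclusive = no rule stated though some were filed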;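 also: 0% = median of neutral control wells and 100% = median of positive control wells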
3T3 cytotox 2: NIH/3T3 fibroblast cytotoxicity, confirmation, cytotoxicity control, cell-based, cherry-pick, single point, set 2 | AID 651744, 2012 | shares compounds with T cruzi growth-1 | 56% of 5,600 active | inhibition, % at 24.9 µM | NIH/3T3 viability, CellTiter-Glo ATP luminescence, 90 h;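 active = mean loss of cell viability signal at or above a set limit, and enough replicates individually reaching it; inconclusive = meets only the mean limit or only the replicate share; inactive = meets neither condition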;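 also: 0% = median of neutral control wells and 100% = median of positive control wells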
An asterisk follows results filed as active; ? = inconclusive; / = no result shown.

SMILES | GASC1 inh | IDH1 mut inh | T cruzi growth-1 | T cruzi growth-2 | T cruzi growth-3 | NIH3T3 tox | 3T3 cytotox 2
CCCC#Cc1ccc2c(c1)O[C@@H](CN(C)C(=O)c1ccncc1)[C@@H](C)CN([C@@H](C)CO)S2(=O)=O | 1.0 | -0.7 | 108.3* | 105.8* | 89.9 | -3.3 | 49.3*
COc1ccc(NC(=O)CSc2ccccn2)cc1Cl | / | -0.7 | / | / | / | / | /
Cc1noc(C)c1NC(=O)Nc1ccc2c(c1)C(=O)N(C)[C@H]1CC[C@@H](CC(=O)N[C@@H]3CCN(Cc4ccccc4)C3)O[C@@H]1CO2 | 0.1 | / | -11.1 | / | / | / | /
C[C@@H]1CCCCO[C@@H](CN(C)C(=O)Nc2cccc3ccccc23)[C@H](C)CN([C@H](C)CO)C(=O)c2cc(NC(=O)c3ccccc3)ccc2O1 | -1.6 | / | 103.4* | 101.1* | ? | -18.1 | -6.1
C[C@H]1CN([C@@H](C)CO)S(=O)(=O)c2ccc(C3=CCCCC3)cc2O[C@H]1CN(C)C(=O)Cc1ccncc1 | 2.1 | / | 98.2* | 99.0* | 68.0 | 37.1* | 35.7*
C[C@@H]1CN([C@H](C)CO)C(=O)c2cc(NC(=O)Nc3ccc(C(F)(F)F)cc3)ccc2O[C@@H]1CN(C)S(=O)(=O)c1ccc(F)cc1 | -3.3 | 0.1 | 45.4 | / | / | / | /
CC(C)NC(=O)Nc1ccc2c(c1)C(=O)N([C@@H](C)CO)C[C@@H](C)[C@@H](CN(C)C(=O)Nc1ccccc1)OCCCC[C@H](C)O2 | -0.4 | 0.8 | 36.2 | / | / | / | /
COc1ccc(C(C)C)cc1S(=O)(=O)n1cnc2ccccc21 | / | 0.0 | / | / | / | / | /
N#C[C@H]1[C@@H](c2ccc(C#Cc3ccc(F)cc3)cc2)[C@H](CO)N1C(=O)C1CCCC1 | -2.6 | / | 92.7 | / | / | / | /
O=C(C[C@H]1CC[C@H]2[C@@H](COC[C@H](O)CN2Cc2ccc(Oc3ccccc3)cc2)O1)N1CCN(c2ccccc2)CC1 | -0.1 | / | 134.4* | 105.4* | 44.2 | 6.9 | 38.2*
O=S(=O)(Cc1ccccc1)N1CCCCN2[C@H](C1)[C@H](c1ccc(C#Cc3ccccc3)cc1)[C@@H]2CO | -1.9 | / | 104.1* | 108.4* | ? | 26.4 | 106.6*
O=C(COc1ccc([N+](=O)[O-])cc1)Nc1ccccc1-c1nc2ccccc2s1 | / | -0.2 | / | / | / | / | /
N#C[C@H]1[C@H](c2ccc(C#CC3CCCC3)cc2)[C@H](CO)N1C(=O)Nc1ccc(F)cc1 | 0.7 | / | 103.1* | 106.2* | 76.1 | 3.9 | 105.1*
C[C@@H]1CN([C@@H](C)CO)S(=O)(=O)c2ccc(C3=CCCC3)cc2O[C@H]1CN(C)C(=O)c1ccncc1 | 2.2 | 9.8 | 91.7 | / | / | / | /
CN1C[C@@H](O)COC[C@@H]2O[C@H](CC(=O)N3CCN(c4ccccc4)CC3)CC[C@H]21 | 1.1 | / | 109.1* | 90.2 | 71.2 | -2.6 | -4.4
N#C[C@@H]1N[C@H](CO)[C@H]1c1ccc(C2=CCCC2)cc1 | 0.1 | / | 101.2* | 88.9 | -0.9 | -25.7 | -1.5
C[C@H](CO)N1C[C@H](C)[C@@H](CN(C)S(=O)(=O)c2cccs2)Oc2ccc(NS(C)(=O)=O)cc2CC1=O | -0.5 | 2.5 | 45.8 | / | / | / | /
C[C@@H]1CN([C@H](C)CO)S(=O)(=O)c2ccc(-c3ccc(C#N)cc3)cc2O[C@@H]1CN(C)C(=O)Nc1cc(F)ccc1F | 1.3 | -0.3 | 114.6* | 92.0 | -7.3 | -3.3 | 77.4*
CCCC#Cc1ccc2c(c1)O[C@@H](CN(C)Cc1ccccn1)[C@@H](C)CN([C@@H](C)CO)S2(=O)=O | 2.7 | -2.3 | 74.4 | / | / | / | /
C[C@@H]1CN([C@@H](C)CO)C(=O)c2cc(NS(=O)(=O)c3ccccc3)ccc2O[C@@H](C)CCCCO[C@@H]1CN(C)Cc1ccc(C(F)(F)F)cc1 | 0.2 | 0.2 | 75.1 | / | / | / | /
O=C(CCCCCCC(=O)Nc1ccccc1O)N/N=C/c1ccccc1 | / | 0.0 | / | / | / | / | /
O=C(c1cccc(F)c1)N1CC2(C1)[C@@H](c1ccccc1)[C@@H](CO)N2C(=O)C1CC1 | -0.8 | / | / | / | / | / | /
COc1cc2c(cc1O)C1Cc3ccc(O)c(OC)c3CN1CC2 (centres undefined) | / | -3.0 | / | / | / | / | /
CCCC#Cc1ccc2c(c1)O[C@@H](CN(C)C(=O)c1ccncc1)[C@H](C)CN([C@H](C)CO)S2(=O)=O | -1.5 | -0.3 | 82.2 | / | / | / | /
Nc1cc(N)nc(SCc2n[nH]c(=S)n2-c2ccccc2)n1 | / | -0.2 | / | / | / | / | /
SMILES | GASC1 inh | IDH1 mut inh | T cruzi growth-1 | T cruzi growth-2 | T cruzi growth-3 | NIH3T3 tox | 3T3 cytotox 2
N#C[C@H]1[C@H](c2ccc(C#CC3CCCC3)cc2)[C@@H](CO)N1S(=O)(=O)c1ccccc1 | -2.3 | / | 100.0* | 95.5* | 99.2* | -13.4 | 105.7*
C[C@H](O)C#Cc1ccc([C@H]2[C@@H](CO)N3CCCCN(C(=O)c4cccc(F)c4)C[C@H]23)cc1 | 1.0 | / | 55.6 | / | / | / | /
N#C[C@H]1[C@@H](c2ccc(C#Cc3ccc(F)cc3)cc2)[C@H](CO)N1C(=O)C1CC1 | -2.0 | / | 93.4 | / | / | / | /
O=C(Nc1ccccc1)c1ccc(NCc2cccnc2)c([N+](=O)[O-])c1 | / | 0.1 | / | / | / | / | /
CCc1ccc(-n2c(SCC(=O)Nc3cc(Cl)ccc3C)nnc2-c2ccncc2)cc1 | / | 0.1 | / | / | / | / | /
O=S(=O)(NC[C@@H]1N[C@@H](CO)[C@H]1c1ccccc1)c1ccccc1 | -3.9 | / | 104.4* | 68.5 | 13.8 | 10.3 | 11.9
C[C@@H]1CN([C@@H](C)CO)C(=O)c2cc(NC(=O)c3ccccc3)ccc2O[C@@H](C)CCCCO[C@@H]1CN(C)C(=O)Nc1ccc(C(F)(F)F)cc1 | 0.0 | / | ? | 103.7* | 101.2* | 33.5 | 79.7*
O=C(C[C@H]1CC[C@H]2[C@@H](COC[C@H](O)CN2S(=O)(=O)c2cccc(Cl)c2)O1)Nc1ccc(-c2ccccc2)cc1 | -2.9 | / | 89.7 | / | / | / | /
C[C@@H]1CN([C@H](C)CO)S(=O)(=O)c2ccc(C#Cc3ccccc3)cc2O[C@@H]1CN(C)S(=O)(=O)c1cn(C)cn1 | -0.8 | -0.4 | 42.0 | / | / | / | /
C[C@@H]1CCCCO[C@@H](CN(C)S(=O)(=O)c2ccc(F)cc2)[C@H](C)CN([C@@H](C)CO)C(=O)c2cc(NC(=O)Nc3ccc4c(c3)OCO4)ccc2O1 | 0.2 | / | 24.2 | / | / | / | /
C[C@H](O)C#Cc1ccc([C@H]2[C@@H](CO)N3CCCCN(C(=O)Nc4ccccc4)C[C@H]23)cc1 | 0.5 | / | 108.7* | 36.6 | 7.1 | -22.2 | -4.2
COc1ccccc1NC(=O)C(Cc1ccccc1)N1C(=O)C2C3C=CC(C3)C2C1=O (centres undefined) | / | -0.2 | / | / | / | / | /
COc1ccc(-c2ccc3c(c2)O[C@H](CN(C)C(=O)Nc2ccccc2F)[C@@H](C)CN([C@@H](C)CO)S3(=O)=O)cc1 | -2.1 | 5.6 | 97.8* | 108.1* | 53.5 | 33.4 | 58.3*

High-throughput results deposited in PubChem by Broad Institute.
